Results reported in ChEMBL document CHEMBL5357072, “Structural Modification of Noscapine via Photoredox/Nickel Dual Catalysis for the Discovery of S-Phase Arresting Agents” (ACS Med Chem Lett, 2024).

How the values were obtained:
Type in all cases: functional
Conditions in all cases: read-out: GI
U-251 = assay: Antiproliferative activity against human U-251 cells assessed as cell growth inhibition at 10 uM incubated for 48 hrs by CCK8 assay relative to control
Summary of the method: (§1)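 Single-concentration screen of six cancer cell lines. Cells were exposed to 10 μM compound and growth was measured by CCK-8 assay. Results are reported as inhibition rate at 10 μM.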

A549 = assay: Antiproliferative activity against human A549 cells assessed as cell growth inhibition at 10 uM incubated for 48 hrs by CCK8 assay relative to control; summary of the method: as §1
HeLa = assay: Antiproliferative activity against human HeLa cells assessed as cell growth inhibition at 10 uM incubated for 48 hrs by CCK8 assay relative to control; summary of the method: as §1
NB-4 = assay: Antiproliferative activity against human NB4 cells assessed as cell growth inhibition at 10 uM incubated for 48 hrs by CCK8 assay relative to control; summary of the method: as §1
JeKo-1 = assay: Antiproliferative activity against human JeKo-1 cells assessed as cell growth inhibition at 10 uM incubated for 48 hrs by CCK8 assay relative to control; summary of the method: as §1
MOLM-13 = assay: Antiproliferative activity against human MOLM-13 cells assessed as cell growth inhibition at 10 uM incubated for 48 hrs by CCK8 assay relative to control; summary of the method: as §1

Row | SMILES | inhibition of growth at 10 µM (U-251) [%] | inhibition of growth at 10 µM (A549) [%] | inhibition of growth at 10 µM (HeLa) [%] | inhibition of growth at 10 µM (NB-4) [%] | inhibition of growth at 10 µM (JeKo-1) [%] | inhibition of growth at 10 µM (MOLM-13) [%]
1 | COc1ccc2c(c1OC)C(=O)O[C@@H]2[C@H]1c2c(c(CC3(F)CN(C(=O)OC(C)(C)C)C3)c3c(c2OC)OCO3)CCN1C(=O)OC(C)(C)C | < 5 | < 5 | 8.57 | 42.5 | 43.9 | 61.5
2 | COc1ccc2c(c1OC)C(=O)O[C@@H]2[C@H]1c2c(c(C3CCOCC3)c3c(c2OC)OCO3)CCN1C(=O)OC(C)(C)C | < 5 | < 5 | < 5 | 4.36 | 12 | 36.8
3 | CCC(C)Cc1c2c(c(OC)c3c1OCO3)[C@H]([C@H]1OC(=O)c3c1ccc(OC)c3OC)N(C(=O)OC(C)(C)C)CC2 (stereo partly drawn) | < 5 | < 5 | 6.92 | 9.33 | 24 | 51.2
4 | COc1ccc2c(c1OC)C(=O)O[C@@H]2[C@H]1c2c(c(CC3CCCO3)c3c(c2OC)OCO3)CCN1C(=O)OC(C)(C)C (stereo partly drawn) | 29.8 | < 5 | 24.7 | 7.48 | 15.6 | 44.9
5 | COc1ccc2c(c1OC)C(=O)O[C@@H]2[C@H]1c2c(c(CC3CCN(C(=O)OC(C)(C)C)C3)c3c(c2OC)OCO3)CCN1C(=O)OC(C)(C)C (stereo partly drawn) | < 5 | < 5 | < 5 | 23.2 | 7.92 | 52.5
6 | Nc1ccn([C@@H]2O[C@H](CO)[C@@H](O)C2(F)F)c(=O)n1 [GEMCITABINE] | 69.7 | 62.3 | 61.4 | 95.7 | 65.2 | 74.1
7 | COc1ccc2c(c1OC)C(=O)O[C@@H]2[C@H]1c2c(c(C3CC3)c3c(c2OC)OCO3)CCN1C(=O)OC(C)(C)C | < 5 | < 5 | < 5 | 7.63 | 6.87 | 19.5
8 | COc1ccc2c(c1OC)C(=O)O[C@@H]2[C@H]1c2c(c(C3CCCC3)c3c(c2OC)OCO3)CCN1C(=O)OC(C)(C)C | < 5 | < 5 | < 5 | 11.6 | 5.81 | 40
9 | COc1ccc2c(c1OC)C(=O)O[C@@H]2[C@H]1c2c(c(C34C[C@H]5C[C@H](C3)C[C@@H](C4)C5)c3c(c2OC)OCO3)CCN1C(=O)OC(C)(C)C | < 5 | < 5 | < 5 | < 5 | < 5 | 17.6
10 | COc1ccc2c(c1OC)C(=O)O[C@@H]2[C@H]1c2c(c(CC3CCCC3)c3c(c2OC)OCO3)CCN1C(=O)OC(C)(C)C | 12 | < 5 | < 5 | 20.8 | 6.68 | 51.3
11 | COc1ccc2c(c1OC)C(=O)O[C@@H]2[C@H]1c2c(c(CC3CCCN3C(=O)OC(C)(C)C)c3c(c2OC)OCO3)CCN1C(=O)OC(C)(C)C (stereo partly drawn) | < 5 | < 5 | 8.57 | 29.7 | 15.7 | 48.1
12 | COc1ccc2c(c1OC)C(=O)O[C@@H]2[C@H]1c2c(c(C3CCOC3)c3c(c2OC)OCO3)CCN1C(=O)OC(C)(C)C (stereo partly drawn) | 32.1 | < 5 | < 5 | 23.3 | 20.8 | 43.6
13 | COc1ccc2c(c1OC)C(=O)O[C@@H]2[C@H]1c2c(c(C3CC4CCC3C4)c3c(c2OC)OCO3)CCN1C(=O)OC(C)(C)C (stereo partly drawn) | < 5 | < 5 | < 5 | 15 | < 5 | 48.6
